Experimental findings from ChEMBL document CHEMBL1138514, “Rhodamine inhibitors of P-glycoprotein: an amide/thioamide "switch" for ATPase activity” (J Med Chem, 2009) are described below.

For series [1], the system named is CN(C)c1ccc2c(-c3ccsc3C(=O)O)c3ccc(=[N+](C)C)cc-3[se]c2c1. The series can be described thus: not read.
Series [2] has as its system CN(C)c1ccc2c(CCCOc3ccccc3)c3ccc(=[N+](C)C)cc-3sc2c1. The series can be described thus: not read.
The subject of series [3] is COc1ccc(-c2c3ccc(=[N+](C)C)cc-3[se]c3cc(N(C)C)ccc23)cc1OC. The series can be described thus: not read.
Series [4] deals with CN(C)c1ccc2c(-c3ccc(N4CCOCC4)cc3)c3ccc(=[N+](C)C)cc-3sc2c1. The series can be described thus: not read.
Series [5] relates to CN(C)c1cccc(-c2c3ccc(=[N+](C)C)cc-3[te]c3cc(N(C)C)ccc23)c1. The series can be described thus: not read.
Series [6] relates to CN(C)c1ccc2c(-c3ccsc3C(=O)O)c3ccc(=[N+](C)C)cc-3sc2c1. The series can be described thus: not read.
Series [7] has as its system CN(C)c1cccc(-c2c3ccc(=[N+](C)C)cc-3[se]c3cc(N(C)C)ccc23)c1. The series can be described thus: not read.
Series [8] concerns COc1cccc(-c2c3ccc(=[N+](C)C)cc-3[te]c3cc(N(C)C)ccc23)c1. The series can be described thus: not read.
Series [9] deals with COc1cccc(-c2c3ccc(=[N+](C)C)cc-3[se]c3cc(N(C)C)ccc23)c1. The series can be described thus: not read.
Series [10] concerns CN(C)c1ccc2c(-c3ccc(C(=O)O)s3)c3ccc(=[N+](C)C)cc-3sc2c1. The series can be described thus: not read.
For series [11], the system named is COc1ccc(-c2c3ccc(=[N+](C)C)cc-3sc3cc(N(C)C)ccc23)cc1OC. The series can be described thus: not read.
Series [12] deals with C[N+](C)=c1ccc2c(-c3ccccc3)c3cc4c5c(c3[te]c-2c1)CCCN5CCC4. The series can be described thus: not read.
In series [13] the test system is CN(C)c1ccc2c(-c3ccccc3)c3ccc(=[N+](C)C)cc-3[te]c2c1. The series can be described thus: not read.
In series [14] the test system is CN(C)c1ccc2c(-c3ccc(C(=O)O)s3)c3ccc(=[N+](C)C)cc-3[te]c2c1. The series can be described thus: not read.
In series [15] the test system is CCN(CC)C(=O)c1ccc(-c2c3ccc(=[N+](C)C)cc-3[se]c3cc(N(C)C)ccc23)s1. The series can be described thus: not read.
The test system of series [16] is CN(C)c1ccc(-c2c3ccc(=[N+](C)C)cc-3[te]c3cc(N(C)C)ccc23)cc1. The series can be described thus: not read.
Series [17] concerns CN(C)c1ccc2c(-c3ccsc3C(=O)O)c3ccc(=[N+](C)C)cc-3[se]c2c1. The series can be described thus: (§1) Induction of mouse cysteine-less MDR3 ATPase activity by apparent Michaelis-Menten constant. In a few lines: (§2)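 Isolated P-gp ATPase activity is measured as inorganic phosphate released across a range of rhodamine concentrations. KM is the apparent Michaelis-Menten constant, the concentration giving half-maximal stimulation of ATPase activity.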

In series [18] the test system is CN(C)c1ccc2c(CCCOc3ccccc3)c3ccc(=[N+](C)C)cc-3sc2c1. The description is as §1. Summed up:
as §2

Series [19] deals with COc1cccc(-c2c3ccc(=[N+](C)C)cc-3[se]c3cc(N(C)C)ccc23)c1. The series is described as §1. Summed up: as §2
Series [20] concerns CCOC(=O)c1ccc(-c2c3ccc(=[N+](C)C)cc-3sc3cc(N(C)C)ccc23)s1. The series is described as §1. Summed up: as §2
Series [21] relates to COc1ccc(-c2c3ccc(=[N+](C)C)cc-3sc3cc(N(C)C)ccc23)cc1OC. The series is described as §1. In a few lines: as §2
In series [22] the test system is CCN(CC)C(=O)c1ccccc1-c1c2ccc(=[N+](C)C)cc-2sc2cc(N(C)C)ccc12. The description is as §1. Summed up: as §2
Series [23] concerns CN(C)c1ccc2c(-c3ccc(CCl)cc3)c3ccc(=[N+](C)C)cc-3oc2c1. The series is described as §1. Summed up: as §2
The test system of series [24] is COC(=O)c1ccccc1-c1c2ccc(=[N+](C)C)cc-2sc2cc(N(C)C)ccc12. The description is as §1. In a few lines:
as §2

The subject of series [25] is CN(C)c1ccc2c(-c3ccccc3C(=O)O)c3ccc(=[N+](C)C)cc-3sc2c1. The series is described as §1. In a few lines: as §2
The subject of series [26] is CCN(CC)C(=O)c1ccc(-c2c3ccc(=[N+](C)C)cc-3sc3cc(N(C)C)ccc23)s1. Described as §1. In a few lines: as §2
For series [27], the system named is CCN(CC)C(=O)c1ccc(-c2c3ccc(=[N+](C)C)cc-3[se]c3cc(N(C)C)ccc23)s1. The series is described as §1. In a few lines: as §2
For series [28], the system named is COc1ccc(-c2c3ccc(=[N+](C)C)cc-3sc3cc(N(C)C)ccc23)cc1. The series can be described thus: not read.

Consider “ATP-dependent translocase ABCB1 (Homo sapiens)”, for which the Km – broadly, the concentration of substrate that gives half-maximal velocity – in [1] came to 56 µM; in [2] it was 3.2 µM; in series [3], 8.3 µM; in series [4], 10 µM; in series [5], 2 µM; in series [6], 111 µM. Further, the Km in series [7] was 3.5 µM; in series [8], 3.2 µM; in [9], 3.3 µM; in series [10], 140 µM; in [11], 4.9 µM; in [12], 4.4 µM. The Km in [13] came to 8.3 µM; in series [14], 9.6 µM; in series [15], 0.68 µM; in [16], 9 µM.
Consider “ATP-dependent translocase ABCB1 (Mus musculus)”, for which the Km came out at 29 µM in [17]; 6 µM in series [18]; 44 µM in series [19]; 156 µM in series [20]; 35 µM in series [21]; 5.7 µM in series [22]. The Km was found to be 77 µM in series [23]; 266 µM in series [24]; 56 µM in series [25]; 3.4 µM in series [26]; 3.6 µM in series [27]; 67 µM in [3]. The Km in series [28] turned out to be 75 µM.
